The test system of data set [1] is HUVEC. The data set can be described thus: Antiproliferative activity against human HUVEC at 195 uM after 24 hrs. The class given is cell-based. The method in brief: (§1)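 HUVECs in M199 with 20% bovine serum and 20 ng/mL bFGF, seeded at 20,000 cells/well onto Matrigel that had gelled 30 min at 37 °C, left to attach overnight. Medium changed to one containing test agent or vehicle (0.5% DMSO) and cultured 24 h at 37 °C, 5% CO₂. Each well photographed and counted.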

Another data set deals with ECV-304. Description: (§2) Antiproliferative activity against human ECV304 cells assessed as growth inhibition after 72 hrs by MTT assay. The class given is cell-based. Particulars: for IC50: Homo sapiens, ECV-304, 72 h; for growth inhibition (GI): human, ecv-304, 72 h. The essentials:
(§3)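 ECV-304 grown in RPMI 1640 with 10% bovine serum, seeded 6000 cells/well and left to attach overnight at 37 °C, 5% CO₂. Medium then replaced by fresh medium with 1% FBS plus test agent or DMSO vehicle for 72 h. MTT added for a further 4 h, absorbance read at 535 nm. Duplicate wells, three independent repeats.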

The test system of data set [2] is HUVEC. Description: Antiproliferative activity against human HUVEC assessed as tube formation at 195 uM after 24 hrs. The class given is cell-based. The method in brief: as §1
Data set [3] in a line: as §2. The class given is cell-based, ECV-304. Particulars: human, ECV304 cells; read-out: GI. The method in brief:
as §3

The next data set concerns PC-3. Description: Antitumor activity against human PC3 cells in xenograft model. The class given is functional.
The nature of data set [4]: Toxicity in ip dosed nude mouse administered for 2 weeks. The class given is organism-based. As to conditions: in vivo.
The nature of data set [5]: Antitumor activity against human Lung cancer cells in metastasis model. The class given is functional, Cancer cell lines.
A short description of data set [6]: Stability of the compound after 1 month by HPLC method (reference value: 91.6%). It is filed as physicochemical. Particulars: read-out: Stability.
The nature of data set [7]: Stability of the compound assessed as purity after 2 months by HPLC method (reference value: 99.3%). It is filed as physicochemical. Particulars: 1461 h.
A short description of data set [8]: Stability of the compound in aqueous solution after 8 hrs. It is filed as physicochemical. Particulars: buffer. The method in brief: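 Stability followed in aqueous solution over 8 h.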
A short description of data set [9]: Aqueous solubility of the compound after 8 hrs by UV spectroscopy. The class given is physicochemical.
The subject of data set [10] is MX1. The data set can be described thus: Antitumor activity against human MX1 cells xenografted in mouse at 65 mg/kg, ip for 5 days. The arrangement: dose 65 mg/kg. It is filed as functional, organism-based. The essentials:
(§4)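 Mice implanted subcutaneously in the right flank with 1–2 mm³ MX-1 tumor fragments. Dosing began on day 7, at about 200 mm³ tumor size. Five mice per group: vehicle; 65 mg/kg once daily for five consecutive days; or that regimen plus Taxol 5 mg/kg iv once on day 7. Read-outs were tumor growth inhibition rate, survival and body weight.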

The subject of data set [11] is MX1. Description: Potentiation of taxol-induced antitumor activity against human MX1 cells xenografted in mouse at 65 mg/kg, ip for 5 days co-administered with taxol at 5 mg/kg, iv on day 7 post challenge. The class given is functional, organism-based. The method in brief:
as §4

The test system of data set [12] is MX1. The data set can be described thus: Antitumor activity against human MX1 cells implanted subcutaneously in mouse at 5 mg/kg, iv administered on day 7 post challenge. It is filed as functional. The method in brief: as §4
A short description of data set [13]: Stability of the compound assessed as purity after 2 months by HPLC method (reference value: 98.9%). The class given is physicochemical. Particulars: 1461 h.
The test system of another data set is Rattus norvegicus. Description: Prodrug activation in IV dosed rat assessed as formation of CPS11. The class given is organism-based. Particulars: in vivo.
The subject of data set [14] is Mus musculus. The data set can be described thus: Toxicity in mouse assessed as body weight loss at 65 mg/kg, ip for 5 days co-administered with taxol at 5 mg/kg, iv on day 7 post challenge. It is filed as organism-based. Particulars: in vivo, 120 h. The method in brief:
(§5)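 Mice bearing MX-1 human breast tumour fragments (1–2 mm³, implanted subcutaneously in the right flank), five per group. Treatment began on day 7 after inoculation, at a tumour size of about 200 mm³. Groups received vehicle, test compound at 65 mg/kg once daily for five consecutive days, or the same schedule plus Taxol 5 mg/kg iv once on day 7. Survival and body weight loss were monitored.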

Data set [15] in a line: Bioavailability in intragastrically administered rat. As to conditions: in vivo, po. The class given is ADME, organism-based. The essentials:
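Single intragastric dose given to rats; oral bioavailability determined.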

Data set [16] deals with Mus musculus. The data set can be described thus: Toxicity in mouse assessed as mouse survival at 65 mg/kg, ip for 5 days co-administered with taxol at 5 mg/kg, iv on day 7 post challenge. The class given is organism-based. As to conditions: in vivo, 120 h. The method in brief:
as §5

The text below walks through data of ChEMBL document CHEMBL1909561, “Stable and orally bio-available pro-drugs of CPS11” (Bioorg Med Chem Lett, 2011).

The source made the active and inactive calls. No cut-off for these calls is given here.

Turning to `O=C(OCN1C(=O)CCC(N2C(=O)c3ccccc3C2=O)C1=O)c1ccccn1` (stereo not drawn), in the data set with HUVEC [1], the Activity came out at 88%. In the data set on ECV-304, the IC50 came to 100 nM and the “growth inhibition (GI)” value was “Dose-dependent effect”.

In the case of `O=C(OCN1C(=O)CCC(N2C(=O)c3ccccc3C2=O)C1=O)c1cccnc1` (stereo not drawn) [listing 1 of 2 here], in the data set on HUVEC [1], the Activity was 88%. Further, in the data set with ECV-304, the IC50 is 120 nM and the “growth inhibition (GI)” value was “Dose-dependent effect”.

Regarding `O=C1CCC(N2C(=O)c3ccccc3C2=O)C(=O)N1` (stereo not drawn) [THALIDOMIDE], in the data set on HUVEC [2], the Activity worked out at 53%. In addition, the inhibition at 72 h in [3] stood at 40%.

In the case of `O=C1CCC(N2C(=O)c3ccccc3C2=O)C(=O)N1CO` (stereo not drawn), the “inhibition (INH)” value is 90% with PC-3 and 87% in [5]. In addition, the MTD at 336 h in [4] stood at 100 mg/kg. In addition, the remaining at 730.5 h in data set [6] was found to be 58.9%.

For `Cl.O=C(OCN1C(=O)CCC(N2C(=O)c3ccccc3C2=O)C1=O)c1cccnc1` (stereo not drawn), the Stability entry in data set [7] and in [8] was “Stable” each time. The same compound showed a solubility at 8 h in data set [9] of 1480 µg/mL.

Turning to `O=C(OCN1C(=O)CCC(N2C(=O)c3ccccc3C2=O)C1=O)c1cccnc1` (stereo not drawn) [listing 2 of 2 here], the outcome in the data set on MX1 [10] was inactive. Moreover, the outcome in the data set on MX1 [11] was Active.

`CC(=O)O[C@H]1C(=O)[C@@]2(C)[C@H]([C@H](OC(=O)c3ccccc3)[C@]3(O)C[C@H](OC(=O)[C@H](O)[C@@H](NC(=O)c4ccccc4)c4ccccc4)C(C)=C1C3(C)C)[C@]1(OC(C)=O)CO[C@@H]1C[C@@H]2O` [PACLITAXEL] displayed an Activity with MX1 [12] of 33.1%.

`O=C(OCN1C(=O)CCC(N2C(=O)c3ccccc3C2=O)C1=O)c1ccncc1` (stereo not drawn): the Activity in the data set with HUVEC [1] amounted to 88%. In the data set on ECV-304, the IC50 is 180 nM and the “growth inhibition (GI)” value is “Dose-dependent effect”.

As for `O=C(OCN1C(=O)CCC(N2C(=O)c3ccccc3C2=O)C1=O)c1cccnc1.O=S(=O)(O)c1ccccc1` (stereo not drawn), the Stability result in data set [8] and in data set [13] was “Stable” each time. Moreover, the Activity result is recorded as “Active” in the data set with Rattus norvegicus, “Non-toxic” with Mus musculus [14] and “Non-toxic” in the data set with Mus musculus [16]. In data set [15], this compound had a bioavailability of 60.7%. Besides, the concentration in solution in [9] (solubility at 8 h) was 840 µg/mL.
